# Measurements published in ChEMBL document CHEMBL1149559, “Synthesis and evaluation of amphiphilic cationic quinine-derived for antibacterial activity against methicillin-resistant Staphylococcus aureus” (Bioorg Med Chem Lett, 2007).
# Activity calls are given as the source filed them. No cut-off for these calls is given here.
# Experiments:
# [1] = Toxicity in human erythrocytes assessed as hemolytic activity at 1000 ug/ml after 1 hr; assay type: cell-based, Erythrocyte; conditions: read-out: Activity
# Method in brief: (§1)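 Human heparinised erythrocytes, PBS-washed, were used at about 1.0 × 10^9 cells/mL and mixed 1:1 with compound (1-2000 µg/mL) for 1 h at 37 °C. After centrifugation, supernatant OD540 was read. PBS set 0% lysis and 0.1% Triton X-100 set 100% lysis. Triplicates, confirmed in three independent experiments.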
# Staphylococcus aureus [2] = assay: Antibacterial activity against methicillin-resistant Staphylococcus aureus CMAH 0504 at 30 ug/ml by disk diffusion method; assay type: functional; conditions: read-out: IZ
# Micrococcus luteus = assay: Antibacterial activity against Micrococcus luteus CMCC(B)28001 by broth microdilution method; assay type: functional
# Method in brief: (§2)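 MIC and MBC by broth microdilution following NCCLS recommendations; values given in µg/mL.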
# Staphylococcus aureus [3] = assay: Antibacterial activity against methicillin-resistant Staphylococcus aureus CMAH 0515 by disk diffusion method; assay type: functional
# Bacillus subtilis = assay: Antibacterial activity against Bacillus subtilis ATCC 6633 by broth microdilution method; assay type: functional; method in brief: as §2
# [4] = Toxicity in human erythrocytes assessed as hemolytic activity at 500 ug/ml after 1 hr; assay type: cell-based, Erythrocyte; conditions: read-out: Activity; method in brief: as §1
# Staphylococcus aureus [5] = assay: Antibacterial activity against methicillin-resistant Staphylococcus aureus CMAH 0504 by broth microdilution method; assay type: functional; method in brief: as §2
# [6] = Toxicity in human erythrocytes assessed as hemolytic activity at 2000 ug/ml after 1 hr; assay type: cell-based, Erythrocyte; conditions: read-out: Activity; method in brief: as §1
# [7] = Toxicity in human erythrocytes assessed as hemolytic activity at 250 ug/ml after 1 hr; assay type: cell-based, Erythrocyte; conditions: read-out: Activity; method in brief: as §1
# Staphylococcus aureus [8] = assay: Antibacterial activity against methicillin-resistant Staphylococcus aureus CMAH 0430 by broth microdilution method; assay type: functional; method in brief: as §2
# Escherichia coli = assay: Antibacterial activity against Escherichia coli ATCC 25922 by broth microdilution method; assay type: functional; method in brief: as §2
# Staphylococcus aureus [9] = assay: Antibacterial activity against methicillin-resistant Staphylococcus aureus CMAH 0515 by broth microdilution method; assay type: functional; method in brief: as §2
# Pseudomonas aeruginosa = assay: Antibacterial activity against Pseudomonas aeruginosa ATCC 27853 by broth microdilution method; assay type: functional; method in brief: as §2
# Staphylococcus aureus [10] = assay: Antibacterial activity against methicillin-susceptible Staphylococcus aureus ATCC 25923 by broth microdilution method; assay type: functional; method in brief: as §2
# Staphylococcus aureus [11] = assay: Antibacterial activity against methicillin-resistant Staphylococcus aureus CMAH 0430 by disk diffusion method; assay type: functional
# Staphylococcus aureus [12] = assay: Antibacterial activity against Staphylococcus aureus by disk diffusion method; assay type: functional
# Staphylococcus aureus [13] = assay: Antibacterial activity against methicillin-susceptible Staphylococcus aureus ATCC 25923 at 15 ug/ml after 40 mins; assay type: functional, organism-based
# Method in brief: (§3)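 Time-kill assay. Mid-log cultures were diluted in Mueller–Hinton broth to a final inoculum of 3-5 × 10^5 cells/mL and incubated at 30 °C with 5, 10, 15 µg/mL (S. aureus ATCC 25923) or 2.5, 5, 10 µg/mL (MRSA CMAH 0504), alongside a drug-free growth control. Samples were washed, plated on MH agar and incubated 24 h at 30 °C for colony counts. Three independent experiments, each in triplicate.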
# Staphylococcus aureus [14] = assay: Antibacterial activity against methicillin-resistant Staphylococcus aureus CMAH 0504 at 10 ug/ml after 20 to 30 mins; assay type: functional, organism-based; method in brief: as §3
SMILES,"hemolysis at 1 h, 1000 ug/ml [1] [%]",zone of inhibition at 30 µg/mL (Staphylococcus aureus [2]) [mm],MBC (Micrococcus luteus) [µg/mL],MIC (Micrococcus luteus) [µg/mL],inhibition zone (IZ) (Staphylococcus aureus [3]) [mm],MBC (Bacillus subtilis) [µg/mL],MIC (Bacillus subtilis) [µg/mL],"hemolysis at 1 h, 500 ug/ml [4] [%]",MBC (Staphylococcus aureus [5]) [µg/mL],MIC (Staphylococcus aureus [5]) [µg/mL],"hemolysis at 1 h, 2000 ug/ml [6] [%]","hemolysis at 1 h, 250 ug/ml [7] [%]",MBC (Staphylococcus aureus [8]) [µg/mL],MIC (Staphylococcus aureus [8]) [µg/mL],MBC (Staphylococcus aureus [9]) [µg/mL],MIC (Staphylococcus aureus [9]) [µg/mL],MBC (Staphylococcus aureus [10]) [µg/mL],MIC (Staphylococcus aureus [10]) [µg/mL],inhibition zone (IZ) (Staphylococcus aureus [11]) [mm],inhibition zone (IZ) (Staphylococcus aureus [12]) [mm],other results
C=CC1C[N+]2(CC(=O)c3ccc(Br)cc3)CCC1CC2[C@H](O)c1ccnc2ccc(OC)cc12.[Br-] (stereo partly specified),7,22,6.25,6.25,22,6.25,3.13,0,12.5,6.25,25,0,6.25,3.13,6.25,3.13,6.25,3.13,23,24,MIC (Escherichia coli): 100 µg/mL; MIC (Pseudomonas aeruginosa): 100 µg/mL
C=CC1C[N+]2(CC(=O)c3ccc(OC)cc3)CCC1CC2[C@H](O)c1ccnc2ccc(OC)cc12.[Br-] (stereo partly specified),0,,12.5,12.5,,25,12.5,0,50,25,0,0,50,25,50,25,12.5,12.5,,,
O=C(N[C@H](CO)[C@H](O)c1ccc([N+](=O)[O-])cc1)C(Cl)Cl [CHLORAMPHENICOL],,26,,,27,,,,,,,,,,,,,,27,32,
C=CC1C[N+]2(CC(=O)c3ccc(Cl)cc3)CCC1CC2[C@H](O)c1ccnc2ccc(OC)cc12 (stereo partly specified),,,,,,,,,,,,,,,,,,,,,Activity (Staphylococcus aureus [5]): inactive; Activity (Staphylococcus aureus [8]): inactive; Activity (Staphylococcus aureus [9]): inactive; Activity (Staphylococcus aureus [10]): inactive
NC[C@H]1O[C@H](O[C@H]2[C@H](O)[C@@H](O[C@H]3O[C@H](CO)[C@@H](O)[C@H](N)[C@H]3O)[C@H](N)C[C@@H]2N)[C@H](O)[C@@H](O)[C@@H]1O [KANAMYCIN],,,0.39,0.39,,6.25,6.25,,,,,,,,,,0.78,0.39,,28,MBC (Escherichia coli): 0.39 µg/mL; MIC (Escherichia coli): 0.39 µg/mL
CN(C)[C@@H]1C(O)=C(C(N)=O)C(=O)[C@@]2(O)C(O)=C3C(=O)c4c(O)cccc4[C@@](C)(O)[C@H]3C[C@@H]12 [TETRACYCLINE],,17,,,17,,,,,,,,,,,,,,15,14,
C=CC1C[N+]2(CC(=O)c3ccccc3)CCC1CC2[C@H](O)c1ccnc2ccc(OC)cc12.[Br-] (stereo partly specified),0,,12.5,6.3,,25,25,0,25,12.5,5,0,25,12.5,25,12.5,25,12.5,,,
CN[C@H](CC(C)C)C(=O)N[C@H]1C(=O)N[C@@H](CC(N)=O)C(=O)N[C@H]2C(=O)N[C@H]3C(=O)N[C@H](C(=O)N[C@H](C(=O)O)c4cc(O)cc(O)c4-c4cc3ccc4O)[C@H](O)c3ccc(c(Cl)c3)Oc3cc2cc(c3O[C@@H]2O[C@H](CO)[C@@H](O)[C@H](O)[C@H]2O[C@H]2C[C@](C)(N)[C@H](O)[C@H](C)O2)Oc2ccc(cc2Cl)[C@H]1O [VANCOMYCIN],,22,,,24,,,,,,,,,,,,,,24,23,
CC1(C)S[C@@H]2[C@H](NC(=O)[C@H](N)c3ccccc3)C(=O)N2[C@H]1C(=O)O [AMPICILLIN],,,0.78,0.39,,0.39,0.39,,,,,,,,,,0.78,0.39,,34,MBC (Escherichia coli): 100 µg/mL; MIC (Escherichia coli): 50 µg/mL
CCC(=O)O[C@@H]1CC(=O)O[C@H](C)C/C=C/C=C/[C@H](O)[C@H](C)C[C@H](CC=O)[C@H](O[C@@H]2O[C@H](C)[C@@H](O[C@H]3C[C@@](C)(O)[C@@H](OC(=O)CC)[C@H](C)O3)[C@H](N(C)C)[C@H]2O)[C@H]1OC [MIDECAMYCIN],,,,,,,,,,,,,,,,,,,,27,
C=C[C@H]1C[N@@]2CC[C@H]1C[C@H]2[C@H](O)c1ccnc2ccc(OC)cc12 [QUININE],0,,,,,,,0,,,0,0,,,,,,,,,
C=CC1C[N+]2(CC(=O)c3ccc([N+](=O)[O-])cc3)CCC1CC2[C@H](O)c1ccnc2ccc(OC)cc12.[Br-] (stereo partly specified),0,,50,25,,50,25,0,50,50,0,0,50,50,50,50,50,25,,,
Cc1nnc(SCC2=C(C(=O)O)N3C(=O)[C@@H](NC(=O)Cn4cnnn4)[C@H]3SC2)s1 [CEFAZOLIN],,,,,,,,,,,,,,,,,,,2,30,
C=CC1C[N+]2(CC(=O)c3cccc4ccccc34)CCC1CC2[C@H](O)c1ccnc2ccc(OC)cc12.[Br-] (stereo partly specified),17,23,3.13,3.13,25,6.25,3.13,9,1.56,0.78,55,0,1.56,0.39,1.56,0.39,3.13,1.56,26,26,Activity (Staphylococcus aureus [13]): inactive; MBC (Escherichia coli): 100 µg/mL; MIC (Escherichia coli): 50 µg/mL; MIC (Pseudomonas aeruginosa): 100 µg/mL; Activity (Staphylococcus aureus [14]): Active
C[C@H]1COc2c(N3CCN(C)CC3)c(F)cc3c(=O)c(C(=O)O)cn1c23.C[C@H]1COc2c(N3CCN(C)CC3)c(F)cc3c(=O)c(C(=O)O)cn1c23.O [LEVOFLOXACIN],,,,,,,,,,,,,,,,,,,,32,
C=C[C@H]1CN2CC[C@H]1C[C@H]2[C@H](O)c1ccnc2ccc(OC)cc12,,,,,,,,,,,,,,,,,,,,,Activity (Staphylococcus aureus [5]): inactive; Activity (Staphylococcus aureus [8]): inactive; Activity (Staphylococcus aureus [9]): inactive; Activity (Staphylococcus aureus [10]): inactive
